The source of these data is ChEMBL document CHEMBL1255307, “Role of the AheABC efflux pump in Aeromonas hydrophila intrinsic multidrug resistance” (2008).

Values after ≈ are worked out from the molar mass of the structure shown. Where a SMILES comes first, the peptide text is derived from it. Bridges are numbered along the chain shown (N, C = ends). [ ]: non-standard residue; d: D form. The star is where a group is joined. NMePhe(4-NMe2) = CN[C@@H](Cc1ccc(N(C)C)cc1)C(=O)O; Pip(4-oxo) = O=C1CCN[C@H](C(=O)O)C1; Picolinoyl(3-OH) = O=C(c1ncccc1O)*; Phg = N[C@H](C(=O)O)c1ccccc1; dAbu = CC[C@@H](N)C(=O)O Some results are limits rather than exact numbers.

What all share (format): functional
A short description of test [1]: (§1) Antimicrobial activity against Aeromonas hydrophila subsp. hydrophila ATCC 7966 harboring plasmid pEX19Gm by agar dilution method in presence of 64 mg/L efflux pump inhibitor phenylalanine-arginine-beta-naphthylamide.
A short description of test [2]: (§2) Antimicrobial activity against aheB deficient kanamycin-resistant Aeromonas hydrophila subsp. hydrophila ATCC 7966 harboring plasmid pEX19Gm by agar dilution method. Summed up: (§3)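 Agar dilution MICs on MH medium, final inoculum about 10^4 CFU per spot. Tested in A. hydrophila ATCC 7966T and E. coli TG1 strains (wild type, ΔaheB::kan or ΔacrAB), each carrying empty pEX19Gm or a pump-encoding plasmid (pEXAheABC, pUCAcrAB). Run at least in triplicate, mode value reported.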

Test [3] is described as follows: (§4) Antimicrobial activity against aheB deficient kanamycin-resistant Aeromonas hydrophila subsp. hydrophila ATCC 7966 harboring plasmid pEX19Gm by agar dilution method in presence of 64 mg/L efflux pump inhibitor phenylalanine-arginine-beta-naphthylamide.
A short description of test [4]: (§5) Antimicrobial activity against aheB deficient kanamycin-resistant Aeromonas hydrophila subsp. hydrophila ATCC 7966 harboring AheABC efflux pump by agar dilution method. Summed up:
as §3

Test [5] can be described thus: (§6) Antimicrobial activity against aheB-deficient kanamycin-resistant Aeromonas hydrophila subsp. hydrophila ATCC 7966 harboring AheABC efflux pump by agar dilution method in presence of 64 mg/L efflux pump inhibitor phenylalanine-arginine-beta-naphthylamide.
The test system of test [6] is Escherichia coli. The test can be described thus: Antimicrobial activity against Escherichia coli TG1 harboring plasmid pEX19Gm by agar dilution method. The method in brief: as §3
For test [7], the system named is Escherichia coli. The test is described as follows: Antimicrobial activity against acrAB-deficient Escherichia coli TG1 harboring plasmid pEX19Gm by agar dilution method. The method in brief: as §3
The subject of test [8] is Escherichia coli. The test can be described thus: Antimicrobial activity against acrAB-deficient Escherichia coli TG1 harboring AcrAB efflux pump by agar dilution method. Summed up:
as §3

For test [9], the system named is Escherichia coli. The test can be described thus: Antimicrobial activity against acrAB-deficient Escherichia coli TG1 harboring AheABC efflux pump by agar dilution method. Summed up:
as §3

Test [10] can be described thus: (§7) Antimicrobial activity against Aeromonas hydrophila subsp. hydrophila ATCC 7966 harboring plasmid pEX19Gm by agar dilution method. The method in brief: as §3
The test system of test [11] is Aeromonas hydrophila subsp. hydrophila ATCC 7966. The test is described as §1.
For test [12] the test system is unchanged. The description is as §2. Summed up:
as §3

The test system is the same in test [13]. The description is as §4.
For test [14] the test system is unchanged. Described as §5. The method in brief: as §3
Test [15] shares this test system. The description is as §6.
Test [16] has the same test system. The description is as §7. Summed up:
as §3

`CO/N=C(\C(=O)N[C@@H]1C(=O)N2C(C(=O)O)=C(COC(N)=O)CS[C@H]12)c1ccco1` [CEFUROXIME]: the minimum inhibitory concentration (MIC) in [1] came to 1 µg/mL; in [2] it was 0.25 µg/mL (≈ 0.589 µM); in test [3], 0.25 µg/mL; in [4] it was 4 µg/mL (≈ 9.43 µM); in test [5], 4 µg/mL; in the test on Escherichia coli [6], 4 µg/mL (≈ 9.43 µM). In addition, the MIC in the test with Escherichia coli [7] was 0.5 µg/mL (≈ 1.18 µM); in the test on Escherichia coli [8] it was 8 µg/mL (≈ 18.9 µM); with Escherichia coli [9], 2 µg/mL (≈ 4.71 µM); in test [10], 1 µg/mL (≈ 2.36 µM).
Turning to `CC(=O)O[C@H]1C[C@@]2(C)[C@@H](C[C@@H](O)[C@H]3[C@@]4(C)CC[C@@H](O)[C@@H](C)[C@@H]4CC[C@@]32C)/C1=C(\CCC=C(C)C)C(=O)O` [FUSIDIC ACID], the MIC is 2 µg/mL in [1]; 64 µg/mL (≈ 124 µM) in [2]; 1 µg/mL in test [3]; 256 µg/mL (≈ 495 µM) in test [4]; 8 µg/mL in [5]; 512 µg/mL (≈ 991 µM) in the test on Escherichia coli [6]. Further, the MIC stood at 2 µg/mL (≈ 3.87 µM) against Escherichia coli [7], 512 µg/mL (≈ 991 µM) against Escherichia coli [8], 128 µg/mL (≈ 248 µM) in the test on Escherichia coli [9] and 128 µg/mL (≈ 248 µM) in [10].
Take `COc1cc(Cc2cnc(N)nc2N)cc(OC)c1OC` [TRIMETHOPRIM]: the MIC amounted to 8 µg/mL in test [1]; 8 µg/mL (≈ 27.6 µM) in test [2]; 4 µg/mL in test [3]; 32 µg/mL (≈ 110 µM) in test [4]; 16 µg/mL in test [5]; 0.2 µg/mL (≈ 0.689 µM) against Escherichia coli [6]. In addition, the MIC against Escherichia coli [7] was determined as 0.05 µg/mL (≈ 0.172 µM); with Escherichia coli [8], 0.05 µg/mL (≈ 0.172 µM); in the test with Escherichia coli [9], 0.05 µg/mL (≈ 0.172 µM); in [10] it was 16 µg/mL (≈ 55.1 µM).
Consider `CC[n+]1c(-c2ccccc2)c2cc(N)ccc2c2ccc(N)cc21.[Br-]` [HOMIDIUM BROMIDE], for which the MIC in test [1] worked out at 128 µg/mL; in test [2], 64 µg/mL; in test [3] it was 64 µg/mL; in test [4], 512 µg/mL; in [5], 512 µg/mL; in the test with Escherichia coli [6], 512 µg/mL. Further, the minimal inhibitory concentration (MIC) came to 2 µg/mL against Escherichia coli [7], 512 µg/mL with Escherichia coli [8], 64 µg/mL in the test with Escherichia coli [9] and 128 µg/mL in test [10].
Regarding `CC[C@H]1OC(=O)[C@H](C)[C@@H](O[C@H]2C[C@@](C)(OC)[C@@H](O)[C@H](C)O2)[C@H](C)[C@@H](O[C@@H]2O[C@H](C)C[C@H](N(C)C)[C@H]2O)[C@](C)(O)C[C@@H](C)C(=O)[C@H](C)[C@@H](O)[C@]1(C)O` [ERYTHROMYCIN], the minimum inhibitory concentration (MIC) in test [1] came to 2 µg/mL; in test [2] it was 8 µg/mL (≈ 10.9 µM); in [3], 1 µg/mL; in [4], 64 µg/mL (≈ 87.2 µM); in test [5], 2 µg/mL; against Escherichia coli [6], 64 µg/mL (≈ 87.2 µM). Also, the MIC against Escherichia coli [7] was found to be 1 µg/mL (≈ 1.36 µM); against Escherichia coli [8], 128 µg/mL (≈ 174 µM); against Escherichia coli [9], 32 µg/mL (≈ 43.6 µM); in test [10], 16 µg/mL (≈ 21.8 µM).
Regarding `CO[C@H]1/C=C/O[C@@]2(C)Oc3c(C)c(O)c4c(O)c(c(/C=N/N5CCN(C)CC5)c(O)c4c3C2=O)NC(=O)/C(C)=C\C=C\[C@H](C)[C@H](O)[C@@H](C)[C@@H](O)[C@@H](C)[C@H](OC(C)=O)[C@@H]1C` [RIFAMPIN], the minimum inhibitory concentration (MIC) in test [1] came out at 0.06 µg/mL; in test [2], 1 µg/mL (≈ 1.22 µM); in [3], 0.03 µg/mL; in [4], 4 µg/mL (≈ 4.86 µM); in test [5], 0.12 µg/mL; against Escherichia coli [6], 16 µg/mL (≈ 19.4 µM). Moreover, the minimal inhibitory concentration (MIC) against Escherichia coli [7] worked out at 8 µg/mL (≈ 9.72 µM); against Escherichia coli [8] it was 16 µg/mL (≈ 19.4 µM); with Escherichia coli [9], 8 µg/mL (≈ 9.72 µM); in [10], 2 µg/mL (≈ 2.43 µM).
Regarding `CCN1CCN(C(=O)N[C@@H](C(=O)N[C@@H]2C(=O)N3C(C(=O)O)=C(CSc4nnnn4C)CS[C@H]23)c2ccc(O)cc2)C(=O)C1=O` [CEFOPERAZONE], the minimum inhibitory concentration (MIC) in test [1] came out at 0.25 µg/mL; in [2], 0.06 µg/mL (≈ 0.0929 µM); in [3], 0.06 µg/mL; in test [4], 2 µg/mL (≈ 3.1 µM); in [5] it was 2 µg/mL; against Escherichia coli [6] it was 0.25 µg/mL (≈ 0.387 µM). Moreover, the MIC against Escherichia coli [7] stood at 0.03 µg/mL (≈ 0.0465 µM); in the test with Escherichia coli [8] it was 8 µg/mL (≈ 12.4 µM); against Escherichia coli [9], 0.06 µg/mL (≈ 0.0929 µM); in [10] it was 0.25 µg/mL (≈ 0.387 µM).
For `CCC[C@@H]1C[C@@H](C(=O)N[C@@H]([C@H]2O[C@H](SC)[C@H](O)[C@@H](O)[C@H]2O)[C@@H](C)O)N(C)C1` [LINCOMYCIN], the MIC in test [1] was determined as 128 µg/mL; in [2], 64 µg/mL (≈ 157 µM); in [3], 64 µg/mL; in test [4], 256 µg/mL (≈ 630 µM); in test [5], 256 µg/mL; against Escherichia coli [6], 1020 µg/mL (≈ 2520 µM). In addition, the MIC against Escherichia coli [7] was 64 µg/mL (≈ 157 µM); against Escherichia coli [8], above 1020 µg/mL; in the test with Escherichia coli [9], 512 µg/mL (≈ 1260 µM); in [10], 128 µg/mL (≈ 315 µM).
Turning to `CN(C)c1ccc2cc3ccc(N(C)C)cc3nc2c1` [ACRIDINE ORANGE], the minimum inhibitory concentration (MIC) was 256 µg/mL in test [1]; 256 µg/mL (≈ 965 µM) in [2]; 128 µg/mL in [3]; 1020 µg/mL (≈ 3860 µM) in test [4]; 256 µg/mL in test [5]; above 1020 µg/mL in the test with Escherichia coli [6]. Moreover, the minimum inhibitory concentration (MIC) with Escherichia coli [7] is 128 µg/mL (≈ 482 µM); in the test on Escherichia coli [8] it was above 1020 µg/mL; with Escherichia coli [9], 256 µg/mL (≈ 965 µM); in test [10] it was 512 µg/mL (≈ 1930 µM).
Consider `CN(C)c1ccc(O)c2c1C[C@H]1C[C@H]3[C@H](N(C)C)C(O)=C(C(N)=O)C(=O)[C@@]3(O)C(O)=C1C2=O` [MINOCYCLINE], for which the MIC in test [1] stood at 0.5 µg/mL; in test [2], 0.4 µg/mL (≈ 0.874 µM); in [3], 0.25 µg/mL; in [4], 2 µg/mL (≈ 4.37 µM); in [5], 1 µg/mL; against Escherichia coli [6], 1 µg/mL (≈ 2.19 µM). Also, the MIC in the test with Escherichia coli [7] stood at 0.12 µg/mL (≈ 0.262 µM); in the test on Escherichia coli [8] it was 2 µg/mL (≈ 4.37 µM); against Escherichia coli [9], 1 µg/mL (≈ 2.19 µM); in test [10], 1 µg/mL (≈ 2.19 µM).
For `CC[C@H]1NC(=O)[C@@H](NC(=O)c2ncccc2O)[C@@H](C)OC(=O)[C@H](c2ccccc2)NC(=O)[C@@H]2CC(=O)CCN2C(=O)[C@H](Cc2ccc(N(C)C)cc2)N(C)C(=O)[C@@H]2CCCN2C1=O` [PRISTINAMYCIN 1A] ({Picolinoyl(3-OH)}-T[dAbu]P[NMePhe(4-NMe2)][Pip(4-oxo)][Phg]; ester 1-C), the MIC turned out to be 2 µg/mL in test [1]; 8 µg/mL (≈ 9.23 µM) in [2]; 1 µg/mL in [3]; 128 µg/mL (≈ 148 µM) in [4]; 4 µg/mL in [5]; 64 µg/mL (≈ 73.8 µM) against Escherichia coli [6]. Besides, the MIC with Escherichia coli [7] amounted to 4 µg/mL (≈ 4.61 µM); with Escherichia coli [8] it was 64 µg/mL (≈ 73.8 µM); in the test on Escherichia coli [9], 64 µg/mL (≈ 73.8 µM); in test [10], 32 µg/mL (≈ 36.9 µM).
Regarding TRIBUTYLSTANNANYL, the MIC was 2 µg/mL in test [11]; 16 µg/mL in test [12]; 2 µg/mL in test [13]; 256 µg/mL in test [14]; 4 µg/mL in [15]; above 1020 µg/mL with Escherichia coli [6]. Besides, the MIC with Escherichia coli [7] is 4 µg/mL; with Escherichia coli [8], above 1020 µg/mL; against Escherichia coli [9], 16 µg/mL; in [16] it was 32 µg/mL.
